Tests used:
MCF7 = assay: Cytotoxicity against human MCF7 cells assessed as [3H]-hypoxanthine incorporation after 48 hrs; format: cell-based
Summary of the method: (§1)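 Cells grown in RPMI with 10% fetal calf serum and exposed to serial compound dilutions for 48 h. Growth measured by [3H]-hypoxanthine incorporation relative to untreated control cultures. Inhibition percentages plotted versus concentration; IC50 read graphically.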

Vero = assay: Cytotoxicity against african green monkey Vero cells assessed as [3H]-hypoxanthine incorporation after 48 hrs; format: cell-based; details: Chlorocebus sabaeus; summary of the method: as §1
Leishmania amazonensis = assay: Antileishmanial activity against Leishmania amazonensis MHOM/BR/76/LTB-012 axenic amastigotes after 72 hrs by MTT assay; format: functional, organism-based; details: MHOM/BR/76/LTB-012, 72 h
Summary of the method: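 Axenic amastigotes kept by weekly subpassage in MAA/20 medium, 32 ± 1 °C, 5% CO2. Seeded in 96-well plates. Compounds in DMSO tested at four concentrations (50–0.05 µg/mL or 50–0.2 µg/mL, depending on compound) for 72 h. MTT added for 4 h, stopped with 2-propanol/SDS, OD read at 570 nm. % inhibition computed against untreated control; IC50 from inhibition curve. Triplicates; amphotericin B reference.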

[1] = Cytotoxicity against mouse peritoneal macrophages assessed as cell viability after 48 hrs by hematocytometer; format: cell-based; details: Peritoneal macrophage cell

SMILES | IC50 (MCF7) [µM] | IC50 (Vero) [µM] | IC50 (Leishmania amazonensis) [µM] | IC50 [1] [µM]
O=C1OC[C@@H]([C@H](O)c2ccc3c(c2)OCO3)[C@H]1C(=O)c1ccc2c(c1)OCO2 [SANGUINOLIGNAN B] | 250 | > 260 | > 130 | –
CC(=O)O[C@H](c1ccc2c(c1)OCO2)[C@H]1C(=O)OC[C@@H]1C(=O)c1ccc2c(c1)OCO2 [SANGUINOLIGNAN D] | 17.1 | 82.1 | 69.7 | –
O=C(CC(CO)C(=O)c1ccc2c(c1)OCO2)c1ccc2c(c1)OCO2 (stereo not given) [JUSTIFLORINOL] | 140 | > 281 | > 140 | –
CCCCCCC[C@H](C)OC(=O)/C=C/c1ccc(O)c(O)c1 | 3.2 | 31 | 1.8 | 12.7
CCC[C@H](C)OC(=O)/C=C/c1ccc(O)c(O)c1 | 14 | 62 | 2 | 72
COc1ccc([C@@H](OC(C)=O)[C@H]2COC(=O)[C@@H]2C(=O)c2ccc3c(c2)OCO3)cc1OC [SANGUINOLIGNAN C] | 79.2 | > 226 | 105 | –
C[C@@H]1[C@H](O)[C@@H](C)/C=C/C=C/C=C/C=C/C=C/C=C/C=C/[C@H](O[C@@H]2O[C@H](C)[C@@H](O)[C@H](N)[C@@H]2O)C[C@@H]2O[C@](O)(C[C@@H](O)C[C@@H](O)[C@H](O)CC[C@@H](O)C[C@@H](O)CC(=O)O[C@H]1C)C[C@H](O)[C@H]2C(=O)O [AMPHOTERICIN B] | – | – | 0.11 | 3.6
OC[C@H](Cc1ccc2c(c1)OCO2)[C@H](CO)Cc1ccc2c(c1)OCO2 [DIHYDROCUBEBIN] | 89.4 | 83.8 | > 140 | –
CCCCC[C@H](C)OC(=O)/C=C/c1ccc(O)c(O)c1 | 10.6 | 89.8 | 10 | 16.1
O=C1OC[C@H]([C@H](O)c2ccc3c(c2)OCO3)[C@H]1C(=O)c1ccc2c(c1)OCO2 [SANGUINOLIGNAN A] | 146 | 109 | 36.7 | > 260
O=C(O)/C=C/c1ccc(O)c(O)c1 [CAFFEIC ACID] | > 550 | > 550 | 17.8 | > 550
O=C1OC[C@H]([C@H](O)c2ccc3c(c2)OCO3)[C@H]1Cc1ccc2c(c1)OCO2 | 151 | 114 | 79.4 | –

— ChEMBL document CHEMBL1641391, “Caffeic acid esters and lignans from Piper sanguineispicum” (J Nat Prod, 2010)
